Measurements taken from ChEMBL document CHEMBL4354843, “Structure-Based Design of a Potent and Selective Covalent Inhibitor for SRC Kinase That Targets a P-Loop Cysteine” (J Med Chem, 2020).
The source made the active and inactive calls. The calls are words filed in the database; no cut-off is given here.

Tests used:
[1] = tested on: eIF-2-alpha kinase GCN2 (Homo sapiens), Q9P2K8 [S808G]; experiment: Binding affinity to wild-type human partial length GCN2 kinase domain 2 (R585 to T1018 residues) S808G mutant expressed in bacterial expression system assessed as residual binding level at 1 uM by Kinomescan method relative to control
[2] = target: Calcium/calmodulin-dependent protein kinase kinase 1 (Homo sapiens) (UniProt Q8N5S9); experiment: Binding affinity to wild-type human partial length CAMKK1 (R65 to E414 residues) expressed in bacterial expression system assessed as residual binding level at 1 uM by Kinomescan method relative to control
[3] = target: Serine/threonine-protein kinase DCLK2 (Homo sapiens) (UniProt Q8N568); experiment: Binding affinity to wild-type human partial length DCAMKL2 (K273 to V664 residues) expressed in bacterial expression system assessed as residual binding level at 1 uM by Kinomescan method relative to control
[4] = target: Serine/threonine-protein kinase BRSK2 (Homo sapiens) (UniProt Q8IWQ3); experiment: Binding affinity to wild-type human full length BRSK2 (M1 to L674 residues) expressed in bacterial expression system assessed as residual binding level at 1 uM by Kinomescan method relative to control
Summary of the method: (§1)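 Active-site-directed KinomeScan competition binding panel covering 468 kinases, compound tested at 1 μM. Each readout is the kinase signal remaining with compound, expressed as a percentage of the DMSO control. […]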

[5] = target: Mitogen-activated protein kinase kinase kinase kinase 1 (Homo sapiens) (UniProt Q92918); experiment: Binding affinity to wild-type human full length HPK1 (M1 to R799 residues) expressed in bacterial expression system assessed as residual binding level at 1 uM by Kinomescan method relative to control; summary of the method: as §1
[6] = tested on: Tyrosine-protein kinase ABL1 (Homo sapiens), P00519 [E255K]; experiment: Binding affinity to human phosphorylated ABL1 E255K mutant (S229 to K512 residues) expressed in mammalian expression system assessed as residual binding level at 1 uM by Kinomescan method relative to control
Summary of the method: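 KinomeScan active site-directed competition binding panel (468 kinases), compound tested at 1 μM. Result expressed as remaining kinase signal versus DMSO control (percent of control).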

[7] = target: Tyrosine-protein kinase Lck (Homo sapiens) (UniProt P06239); experiment: Binding affinity to wild-type human partial length LCK (R207 to P509 residues) expressed in bacterial expression system assessed as residual binding level at 1 uM by Kinomescan method relative to control
Summary of the method: (§2)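 Active-site-directed competition binding panel of 468 kinases (KinomeScan), compound at 1 μM. The read-out is kinase remaining bound, given as a percentage of the DMSO control. […]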

[8] = target: SRSF protein kinase 3 (Homo sapiens) (UniProt Q9UPE1); experiment: Binding affinity to wild-type human partial length SRPK3 (P41 to P567 residues) expressed in bacterial expression system assessed as residual binding level at 1 uM by Kinomescan method relative to control
[9] = tested on: ALK tyrosine kinase receptor (Homo sapiens), Q9UM73 [L1196M]; experiment: Binding affinity to wild-type human partial length ALK L1196M mutant (I1088 to E1409 residues) expressed in mammalian expression system assessed as residual binding level at 1 uM by Kinomescan method relative to control
[10] = target: Serine/threonine-protein kinase WNK1 (Homo sapiens) (UniProt Q9H4A3); experiment: Binding affinity to wild-type human partial length WNK1 (Q194 to A490 residues) expressed in mammalian expression system assessed as residual binding level at 1 uM by Kinomescan method relative to control
[11] = target: Mitogen-activated protein kinase; ERK1/ERK2 (Homo sapiens) (UniProt P27361+P28482); experiment: Inhibition of ERK1/2 in human NCI-H1975 cells assessed as blocking of ERK1/2 pulldown at 1 uM in presence of TL13-68 incubated for 2 hrs by Western blot analysis; assay type: cell-based
Summary of the method: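 H1975 or HCC827 cells treated with 1 μM compound or DMSO for 2 h, rinsed twice in cold PBS, and lysed in M-PER with protease/phosphatase inhibitors. Lysate rocked overnight at 4 °C with 1 μM TL13-68, then streptavidin pulldown with five cold washes. Bound kinases detected by Western blot. Two independent experiments.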

[12] = target: Myosin light chain kinase, smooth muscle (Homo sapiens) (UniProt Q15746); experiment: Binding affinity to wild-type human full length MYLK (M854 to E1845 residues) expressed in mammalian expression system assessed as residual binding level at 1 uM by Kinomescan method relative to control
Summary of the method: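 Active-site-directed competition binding panel (KinomeScan) covering 468 kinases. Test agent was screened at 1 μM. The read-out is the remaining kinase signal expressed relative to a DMSO control. Scores above 35%, taken as weak binding, were not reported.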

[13] = target: Serine/threonine-protein kinase PLK3 (Homo sapiens) (UniProt Q9H4B4); experiment: Binding affinity to wild-type human partial length PLK3 (A42 to L334 residues) expressed in mammalian expression system assessed as residual binding level at 1 uM by Kinomescan method relative to control
[14] = target: Tyrosine-protein kinase SYK (Homo sapiens) (UniProt P43405); experiment: Binding affinity to wild-type human partial length SYK (D354 to N635 residues) expressed in bacterial expression system assessed as residual binding level at 1 uM by Kinomescan method relative to control
[15] = target: Vascular endothelial growth factor receptor 1 (Homo sapiens) (UniProt P17948); experiment: Binding affinity to wild-type human partial length FLT1 (R781 to F1239 residues) expressed in bacterial expression system assessed as residual binding level at 1 uM by Kinomescan method relative to control
[16] = target: Dual specificity mitogen-activated protein kinase kinase 1 (Homo sapiens) (UniProt Q02750); experiment: Binding affinity to wild-type human full length MEK1 (M1 to V393 residues) expressed in mammalian expression system assessed as residual binding level at 1 uM by Kinomescan method relative to control
Summary of the method: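 KinomeScan, an active site-directed competition binding panel of 468 kinases. The test compound was at 1 μM. The readout is remaining kinase binding as a percentage of the DMSO control. Scores above 35% were treated as weak binding and not listed.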

[17] = target: Discoidin domain-containing receptor 2 (Homo sapiens) (UniProt Q16832); experiment: Binding affinity to wild-type human partial length DDR2 (V555 to E855 residues) expressed in mammalian expression system assessed as residual binding level at 1 uM by Kinomescan method relative to control; summary of the method: as §2
[18] = target: BDNF/NT-3 growth factors receptor (Homo sapiens) (UniProt Q16620); experiment: Binding affinity to wild-type human partial length TRKB (Q547 to G838 residues) expressed in mammalian expression system assessed as residual binding level at 1 uM by Kinomescan method relative to control
[19] = target: Serine/threonine-protein kinase TAO1 (Homo sapiens) (UniProt Q7L7X3); experiment: Binding affinity to wild-type human partial length TAOK1 (M1 to A320 residues) expressed in mammalian expression system assessed as residual binding level at 1 uM by Kinomescan method relative to control
Serine/threonine-protein kinase TAO1 (Homo sapiens), sequence (Q7L7X3 whole entry, the tested form may be a part): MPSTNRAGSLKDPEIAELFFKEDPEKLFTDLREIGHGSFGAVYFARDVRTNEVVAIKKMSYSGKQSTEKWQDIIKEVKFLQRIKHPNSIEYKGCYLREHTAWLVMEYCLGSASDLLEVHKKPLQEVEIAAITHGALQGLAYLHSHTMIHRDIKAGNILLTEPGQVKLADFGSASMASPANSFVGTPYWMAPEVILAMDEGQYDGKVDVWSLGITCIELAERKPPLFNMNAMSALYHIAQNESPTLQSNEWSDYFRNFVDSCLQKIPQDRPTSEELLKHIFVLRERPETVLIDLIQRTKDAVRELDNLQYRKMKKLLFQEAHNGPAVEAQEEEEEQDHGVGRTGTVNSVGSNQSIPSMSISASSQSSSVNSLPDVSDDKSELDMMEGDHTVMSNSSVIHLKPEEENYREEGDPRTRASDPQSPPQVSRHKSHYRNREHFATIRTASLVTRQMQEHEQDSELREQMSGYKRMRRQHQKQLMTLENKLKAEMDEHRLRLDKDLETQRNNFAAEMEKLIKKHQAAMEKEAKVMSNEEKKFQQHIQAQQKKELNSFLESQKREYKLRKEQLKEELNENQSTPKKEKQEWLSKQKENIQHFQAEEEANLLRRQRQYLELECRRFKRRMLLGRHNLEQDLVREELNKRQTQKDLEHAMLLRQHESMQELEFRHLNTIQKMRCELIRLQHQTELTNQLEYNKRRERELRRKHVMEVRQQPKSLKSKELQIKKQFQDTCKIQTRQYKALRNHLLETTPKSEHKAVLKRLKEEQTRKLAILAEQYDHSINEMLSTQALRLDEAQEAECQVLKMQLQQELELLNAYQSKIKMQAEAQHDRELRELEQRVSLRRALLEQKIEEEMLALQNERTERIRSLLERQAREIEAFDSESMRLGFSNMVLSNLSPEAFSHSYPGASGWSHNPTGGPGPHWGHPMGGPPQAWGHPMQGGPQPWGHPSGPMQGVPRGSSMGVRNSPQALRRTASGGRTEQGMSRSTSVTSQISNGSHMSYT

Myosin light chain kinase, smooth muscle (Homo sapiens), sequence (Q15746 whole entry, the tested form may be a part): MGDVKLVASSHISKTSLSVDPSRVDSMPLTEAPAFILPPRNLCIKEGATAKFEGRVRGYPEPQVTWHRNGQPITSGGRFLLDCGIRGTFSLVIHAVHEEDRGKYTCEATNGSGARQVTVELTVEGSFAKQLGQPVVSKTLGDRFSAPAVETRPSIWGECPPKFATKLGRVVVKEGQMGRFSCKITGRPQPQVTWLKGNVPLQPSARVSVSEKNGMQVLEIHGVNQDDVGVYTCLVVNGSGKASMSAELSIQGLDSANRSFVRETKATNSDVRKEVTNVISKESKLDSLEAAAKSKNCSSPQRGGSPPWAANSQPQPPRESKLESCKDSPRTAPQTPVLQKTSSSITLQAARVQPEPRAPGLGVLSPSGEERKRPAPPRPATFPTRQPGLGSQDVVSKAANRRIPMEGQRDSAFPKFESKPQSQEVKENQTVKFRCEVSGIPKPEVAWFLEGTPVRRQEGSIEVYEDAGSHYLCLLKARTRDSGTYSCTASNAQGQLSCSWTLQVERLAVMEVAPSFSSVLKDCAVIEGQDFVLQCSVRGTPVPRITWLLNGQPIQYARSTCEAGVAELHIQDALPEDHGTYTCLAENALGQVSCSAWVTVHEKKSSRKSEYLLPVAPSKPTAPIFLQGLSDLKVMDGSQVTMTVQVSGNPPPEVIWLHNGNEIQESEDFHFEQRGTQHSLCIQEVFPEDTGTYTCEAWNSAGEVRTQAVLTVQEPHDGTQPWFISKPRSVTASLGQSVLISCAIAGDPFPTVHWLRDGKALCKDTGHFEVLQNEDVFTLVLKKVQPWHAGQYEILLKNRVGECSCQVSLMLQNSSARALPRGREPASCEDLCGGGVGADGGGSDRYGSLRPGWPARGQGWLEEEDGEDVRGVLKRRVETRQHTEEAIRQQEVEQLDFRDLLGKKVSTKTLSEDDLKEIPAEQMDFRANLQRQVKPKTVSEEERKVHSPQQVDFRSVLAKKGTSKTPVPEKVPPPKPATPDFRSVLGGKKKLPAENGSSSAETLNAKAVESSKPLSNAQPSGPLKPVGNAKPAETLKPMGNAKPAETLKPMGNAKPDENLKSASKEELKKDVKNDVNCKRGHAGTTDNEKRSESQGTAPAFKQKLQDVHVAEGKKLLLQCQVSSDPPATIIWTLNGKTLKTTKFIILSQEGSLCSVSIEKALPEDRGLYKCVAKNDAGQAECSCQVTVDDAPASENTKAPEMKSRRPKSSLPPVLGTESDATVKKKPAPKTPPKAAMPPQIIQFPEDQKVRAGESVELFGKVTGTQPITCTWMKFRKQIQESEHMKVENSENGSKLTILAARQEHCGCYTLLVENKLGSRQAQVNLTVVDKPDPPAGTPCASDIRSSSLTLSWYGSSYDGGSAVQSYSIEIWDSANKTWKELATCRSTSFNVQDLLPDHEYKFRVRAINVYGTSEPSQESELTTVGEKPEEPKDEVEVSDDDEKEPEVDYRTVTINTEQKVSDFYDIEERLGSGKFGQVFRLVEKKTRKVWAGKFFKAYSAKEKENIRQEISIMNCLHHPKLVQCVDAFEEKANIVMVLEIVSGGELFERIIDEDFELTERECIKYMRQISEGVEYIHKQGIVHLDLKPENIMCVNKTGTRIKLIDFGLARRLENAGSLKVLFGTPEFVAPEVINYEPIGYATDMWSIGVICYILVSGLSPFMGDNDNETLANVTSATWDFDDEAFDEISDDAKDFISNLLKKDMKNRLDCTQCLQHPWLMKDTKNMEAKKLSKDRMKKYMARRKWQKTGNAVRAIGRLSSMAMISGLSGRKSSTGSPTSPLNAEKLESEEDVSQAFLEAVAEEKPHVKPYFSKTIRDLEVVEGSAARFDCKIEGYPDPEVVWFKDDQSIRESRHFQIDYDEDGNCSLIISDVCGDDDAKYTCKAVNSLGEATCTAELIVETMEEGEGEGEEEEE
Mitogen-activated protein kinase kinase kinase kinase 1 (Homo sapiens), sequence (Q92918 whole entry, looked up, the tested form may be a part): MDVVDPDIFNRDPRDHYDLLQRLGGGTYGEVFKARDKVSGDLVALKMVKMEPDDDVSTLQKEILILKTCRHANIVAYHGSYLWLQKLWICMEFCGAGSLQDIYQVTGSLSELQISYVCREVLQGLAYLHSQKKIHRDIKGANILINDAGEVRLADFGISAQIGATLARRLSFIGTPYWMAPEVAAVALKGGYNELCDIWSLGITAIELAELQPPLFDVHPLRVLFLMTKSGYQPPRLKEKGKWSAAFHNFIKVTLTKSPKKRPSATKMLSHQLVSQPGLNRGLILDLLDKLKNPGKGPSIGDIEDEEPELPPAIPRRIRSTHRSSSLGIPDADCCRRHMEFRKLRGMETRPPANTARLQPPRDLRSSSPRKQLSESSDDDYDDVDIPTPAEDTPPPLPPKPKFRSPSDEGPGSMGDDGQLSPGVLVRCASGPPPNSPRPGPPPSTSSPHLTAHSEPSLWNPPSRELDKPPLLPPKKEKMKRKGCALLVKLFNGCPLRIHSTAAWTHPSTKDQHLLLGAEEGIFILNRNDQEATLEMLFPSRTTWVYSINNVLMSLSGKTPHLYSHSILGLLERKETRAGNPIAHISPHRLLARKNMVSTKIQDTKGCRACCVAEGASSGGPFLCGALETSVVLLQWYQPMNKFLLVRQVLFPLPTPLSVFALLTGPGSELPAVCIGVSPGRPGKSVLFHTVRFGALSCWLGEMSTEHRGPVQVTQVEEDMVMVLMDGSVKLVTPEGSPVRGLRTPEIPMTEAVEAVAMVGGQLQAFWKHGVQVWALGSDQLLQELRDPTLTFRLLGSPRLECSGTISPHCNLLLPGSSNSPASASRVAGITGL
Mitogen-activated protein kinase; ERK1/ERK2 (Homo sapiens), sequence (P27361 whole entry, looked up): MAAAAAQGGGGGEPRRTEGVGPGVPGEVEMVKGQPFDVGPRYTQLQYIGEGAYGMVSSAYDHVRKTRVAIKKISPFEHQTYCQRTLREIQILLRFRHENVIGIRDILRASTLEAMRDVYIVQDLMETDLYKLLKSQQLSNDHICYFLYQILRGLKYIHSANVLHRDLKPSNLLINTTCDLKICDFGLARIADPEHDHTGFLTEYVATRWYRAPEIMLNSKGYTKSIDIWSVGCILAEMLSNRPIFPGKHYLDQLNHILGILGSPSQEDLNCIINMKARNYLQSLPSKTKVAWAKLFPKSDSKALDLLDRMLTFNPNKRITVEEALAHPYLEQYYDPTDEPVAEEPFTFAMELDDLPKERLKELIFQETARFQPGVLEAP
Mitogen-activated protein kinase; ERK1/ERK2 (Homo sapiens), sequence (P28482 whole entry, looked up): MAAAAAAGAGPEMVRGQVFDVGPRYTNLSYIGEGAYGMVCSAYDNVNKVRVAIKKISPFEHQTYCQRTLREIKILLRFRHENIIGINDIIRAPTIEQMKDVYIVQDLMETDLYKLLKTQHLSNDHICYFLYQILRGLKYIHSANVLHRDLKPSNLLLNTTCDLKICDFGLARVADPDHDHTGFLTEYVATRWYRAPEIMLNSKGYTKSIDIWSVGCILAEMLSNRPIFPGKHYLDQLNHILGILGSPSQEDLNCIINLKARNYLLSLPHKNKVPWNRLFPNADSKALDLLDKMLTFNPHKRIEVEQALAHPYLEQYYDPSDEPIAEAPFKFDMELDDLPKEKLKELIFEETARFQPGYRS
SRSF protein kinase 3 (Homo sapiens), sequence (Q9UPE1 whole entry, the tested form may be a part): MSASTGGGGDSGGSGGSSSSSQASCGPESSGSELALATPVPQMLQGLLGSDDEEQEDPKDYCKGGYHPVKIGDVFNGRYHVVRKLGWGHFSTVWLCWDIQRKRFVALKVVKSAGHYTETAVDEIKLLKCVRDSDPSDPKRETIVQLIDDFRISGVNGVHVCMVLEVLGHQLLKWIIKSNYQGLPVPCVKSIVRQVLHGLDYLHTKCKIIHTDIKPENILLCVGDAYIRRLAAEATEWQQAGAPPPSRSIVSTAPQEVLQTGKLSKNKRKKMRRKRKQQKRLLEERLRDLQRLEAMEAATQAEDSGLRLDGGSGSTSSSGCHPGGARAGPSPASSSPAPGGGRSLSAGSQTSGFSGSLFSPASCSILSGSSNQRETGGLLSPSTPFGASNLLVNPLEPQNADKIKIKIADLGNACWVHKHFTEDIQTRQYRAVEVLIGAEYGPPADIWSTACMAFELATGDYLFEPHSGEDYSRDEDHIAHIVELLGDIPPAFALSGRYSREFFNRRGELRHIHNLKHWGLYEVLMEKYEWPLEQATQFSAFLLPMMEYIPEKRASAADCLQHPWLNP

## C=CC(=O)Nc1ccccc1Nc1nc(Nc2ccc(N3CCN(C)CC3)cc2)ncc1C(=O)Nc1c(C)cccc1Cl
[1]
  Activity: 87%
[2]
  Activity: 100%
[3]
  Activity: 100%
[4]
  Activity: 100%
[5]
  Activity: 100%
[6]
  Activity: 0.15%
[7]
  Activity: 0.25%
[8]
  Activity: 100%
[9]
  Activity: 90%
[10]
  Activity: 100%
[11]
  inhibition: inactive
[12]
  Activity: 100%
[13]
  Activity: 100%
[14]
  Activity: 100%
[15]
  Activity: 100%
[16]
  Activity: 93%
[17]
  Activity: 26%
[18]
  Activity: 100%
[19]
  Activity: 100%
